Test [1] deals with T1, Potassium voltage-gated channel subfamily A member 3 (Homo sapiens, UniProt P22001). Description: Inhibition of human Kv1.3 expressed in CHO cells at -80 mV holding potential by whole cell automated patch clamp method. It counts as cell-based. The method in brief:
(§1)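 Human channels stably expressed in CHO cells, dissociated with 0.05% trypsin-EDTA, held in serum-free medium and resuspended in extracellular solution just before recording. Whole-cell QPatch recordings used a -80 mV holding potential and 500 ms steps to +30 mV at 0.067 Hz. Series resistance was 80% compensated with P/n leak subtraction. After 0.1% DMSO vehicle, four escalating concentrations were applied cumulatively.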

Test [2] addresses Potassium voltage-gated channel subfamily A member 1 (Rattus norvegicus) (UniProt P10499). The test can be described thus: Inhibition of rat Kv1.1 expressed in Xenopus laevis oocytes at 1 uM at -90 mV holding potential by two-electrode voltage clamp assay relative to control. It counts as cell-based. (In general: In two-electrode clamp one electrode senses voltage and the other passes current.)

Test [3] addresses T1, Potassium voltage-gated channel subfamily A member 3. Description: Inhibition of human Kv1.3 expressed in Xenopus laevis oocytes at 1 uM at -90 mV holding potential by two-electrode voltage clamp assay relative to control.
Test [4] concerns the target Potassium voltage-gated channel subfamily A member 4 (Rattus norvegicus) (UniProt P15385). Description: Inhibition of rat Kv1.4 expressed in Xenopus laevis oocytes at 1 uM at -90 mV holding potential by two-electrode voltage clamp assay relative to control. The class given is cell-based.
The target in test [5] is Potassium voltage-gated channel subfamily A member 2 (Rattus norvegicus) (UniProt P63142). Description: Inhibition of rat Kv1.2 expressed in Xenopus laevis oocytes at 1 uM at -90 mV holding potential by two-electrode voltage clamp assay relative to control. The class given is cell-based.
For test [6], the target named is Potassium voltage-gated channel subfamily A member 6 (Rattus norvegicus) (UniProt P17659). Description: Inhibition of rat Kv1.6 expressed in Xenopus laevis oocytes at 1 uM at -90 mV holding potential by two-electrode voltage clamp assay relative to control. The class given is cell-based.
Test [7] deals with Potassium voltage-gated channel subfamily H member 1 (Homo sapiens). Description: Inhibition of human Kv10.1 expressed in Xenopus laevis oocytes at 1 uM at -90 mV holding potential by two-electrode voltage clamp assay relative to control.
Test [8] deals with Potassium voltage-gated channel subfamily A member 5 (Rattus norvegicus) (UniProt P19024). The test can be described thus: Inhibition of rat Kv1.5 expressed in Xenopus laevis oocytes at 1 uM at -90 mV holding potential by two-electrode voltage clamp assay relative to control. The class given is cell-based.
In test [9] the target is Potassium voltage-gated channel subfamily A member 5 (Homo sapiens, UniProt P22460). Description: Inhibition of human Kv1.5 expressed in CHO cells at -80 mV holding potential by whole cell automated patch clamp method. The class given is cell-based.
The target in test [10] is Potassium voltage-gated channel subfamily A member 6 (Homo sapiens, UniProt P17658). Description: Inhibition of human Kv1.6 expressed in CHO cells at -80 mV holding potential by whole cell automated patch clamp method. It counts as cell-based. The method in brief:
as §1

Test [11] addresses Potassium voltage-gated channel subfamily A member 1 (Homo sapiens, UniProt Q09470). The test can be described thus: Inhibition of human Kv1.1 expressed in CHO cells at -80 mV holding potential by whole cell automated patch clamp method. It counts as cell-based. The method in brief:
as §1
(In general: Patch clamp records ionic current or voltage across a cell membrane.)

Test [12] addresses Potassium voltage-gated channel subfamily A member 4 (Homo sapiens, UniProt P22459). Description: Inhibition of human Kv1.4 expressed in CHO cells at -80 mV holding potential by whole cell automated patch clamp method. The class given is cell-based. The method in brief: as §1
Test [13] addresses Potassium voltage-gated channel subfamily A member 2 (Homo sapiens, UniProt P16389). Description: Inhibition of human Kv1.2 expressed in CHO cells at -80 mV holding potential by whole cell automated patch clamp method. The class given is cell-based. The method in brief:
as §1

The target of test [14] is Potassium voltage-gated channel subfamily A member 6 (Rattus norvegicus, UniProt P17659). The test can be described thus: Inhibition of rat Kv1.6 expressed in Xenopus laevis oocytes at -90 mV holding potential by two-electrode voltage clamp assay. It counts as cell-based. The method in brief:
(§2)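 Stage V-VI Xenopus laevis oocytes were injected with 50 nL cRNA (1 ng/nL). Currents were recorded by two-electrode voltage clamp. IC50 values come from at least 3 independent experiments and are given as mean ± standard error.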

Test [15] deals with Potassium voltage-gated channel subfamily A member 4 (Rattus norvegicus, UniProt P15385). Description: Inhibition of rat Kv1.4 expressed in Xenopus laevis oocytes at -90 mV holding potential by two-electrode voltage clamp assay. The class given is cell-based. The method in brief: as §2
For test [16], the target named is T1, Potassium voltage-gated channel subfamily A member 3. Description: Inhibition of human Kv1.3 expressed in Xenopus laevis oocytes at -90 mV holding potential by two-electrode voltage clamp assay.

Calls of active or inactive are those of the source. No cut-off for these calls is given here.

In general, IC50 refers to the concentration needed to halve the response being measured. Higher therefore signals weaker potency. As usually defined, the inhibition is the share of the control response that was lost under treatment.

Sequence of Potassium voltage-gated channel subfamily A member 2 (Rattus norvegicus) (P63142 whole entry): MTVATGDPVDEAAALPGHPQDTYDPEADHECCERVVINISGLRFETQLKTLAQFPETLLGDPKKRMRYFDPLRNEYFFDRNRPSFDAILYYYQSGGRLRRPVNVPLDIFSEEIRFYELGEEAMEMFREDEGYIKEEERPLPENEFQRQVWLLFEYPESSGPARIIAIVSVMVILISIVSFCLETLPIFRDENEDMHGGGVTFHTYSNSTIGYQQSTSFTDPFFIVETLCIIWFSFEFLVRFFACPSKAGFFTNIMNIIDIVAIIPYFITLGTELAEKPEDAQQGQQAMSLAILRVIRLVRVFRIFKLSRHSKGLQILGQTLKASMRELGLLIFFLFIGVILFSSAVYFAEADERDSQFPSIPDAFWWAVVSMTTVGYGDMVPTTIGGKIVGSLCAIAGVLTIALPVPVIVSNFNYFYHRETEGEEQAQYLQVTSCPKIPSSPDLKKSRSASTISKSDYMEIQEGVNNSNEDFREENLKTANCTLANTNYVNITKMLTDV
Sequence of Potassium voltage-gated channel subfamily A member 5 (Rattus norvegicus) (P19024 whole entry): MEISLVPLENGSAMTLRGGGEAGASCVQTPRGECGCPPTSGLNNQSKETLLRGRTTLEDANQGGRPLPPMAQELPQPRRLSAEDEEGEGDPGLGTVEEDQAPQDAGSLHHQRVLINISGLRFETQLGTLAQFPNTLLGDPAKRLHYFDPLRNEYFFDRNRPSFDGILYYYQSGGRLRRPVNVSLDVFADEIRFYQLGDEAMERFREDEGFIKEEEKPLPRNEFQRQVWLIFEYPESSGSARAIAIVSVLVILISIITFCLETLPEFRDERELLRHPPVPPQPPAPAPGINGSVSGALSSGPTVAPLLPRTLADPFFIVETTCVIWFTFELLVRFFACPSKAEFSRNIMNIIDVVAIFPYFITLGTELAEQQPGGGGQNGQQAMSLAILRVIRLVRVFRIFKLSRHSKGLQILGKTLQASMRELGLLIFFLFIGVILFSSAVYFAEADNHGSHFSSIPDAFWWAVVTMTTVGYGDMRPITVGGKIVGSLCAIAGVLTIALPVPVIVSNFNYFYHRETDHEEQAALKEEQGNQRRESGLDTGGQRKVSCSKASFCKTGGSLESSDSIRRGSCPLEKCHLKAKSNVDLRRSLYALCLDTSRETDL
Sequence of Potassium voltage-gated channel subfamily A member 4 (Rattus norvegicus) (P15385 whole entry): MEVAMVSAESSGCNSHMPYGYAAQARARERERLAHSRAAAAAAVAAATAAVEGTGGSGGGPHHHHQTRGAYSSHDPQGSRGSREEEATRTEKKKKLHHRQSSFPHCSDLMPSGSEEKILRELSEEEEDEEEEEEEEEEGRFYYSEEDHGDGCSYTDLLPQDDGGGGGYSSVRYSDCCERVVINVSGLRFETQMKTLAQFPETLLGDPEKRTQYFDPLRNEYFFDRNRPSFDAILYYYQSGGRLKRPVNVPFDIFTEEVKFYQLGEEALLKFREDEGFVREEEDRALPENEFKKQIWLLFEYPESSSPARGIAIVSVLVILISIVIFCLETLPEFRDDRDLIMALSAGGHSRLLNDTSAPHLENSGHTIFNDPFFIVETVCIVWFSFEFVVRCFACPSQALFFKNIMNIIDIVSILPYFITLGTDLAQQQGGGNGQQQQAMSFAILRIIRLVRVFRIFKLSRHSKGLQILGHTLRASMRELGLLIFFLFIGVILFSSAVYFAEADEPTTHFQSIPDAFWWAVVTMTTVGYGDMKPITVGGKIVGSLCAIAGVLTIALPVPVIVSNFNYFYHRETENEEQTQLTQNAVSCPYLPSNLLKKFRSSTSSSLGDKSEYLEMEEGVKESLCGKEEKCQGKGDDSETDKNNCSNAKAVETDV
Sequence of Potassium voltage-gated channel subfamily A member 1 (Q09470 whole entry): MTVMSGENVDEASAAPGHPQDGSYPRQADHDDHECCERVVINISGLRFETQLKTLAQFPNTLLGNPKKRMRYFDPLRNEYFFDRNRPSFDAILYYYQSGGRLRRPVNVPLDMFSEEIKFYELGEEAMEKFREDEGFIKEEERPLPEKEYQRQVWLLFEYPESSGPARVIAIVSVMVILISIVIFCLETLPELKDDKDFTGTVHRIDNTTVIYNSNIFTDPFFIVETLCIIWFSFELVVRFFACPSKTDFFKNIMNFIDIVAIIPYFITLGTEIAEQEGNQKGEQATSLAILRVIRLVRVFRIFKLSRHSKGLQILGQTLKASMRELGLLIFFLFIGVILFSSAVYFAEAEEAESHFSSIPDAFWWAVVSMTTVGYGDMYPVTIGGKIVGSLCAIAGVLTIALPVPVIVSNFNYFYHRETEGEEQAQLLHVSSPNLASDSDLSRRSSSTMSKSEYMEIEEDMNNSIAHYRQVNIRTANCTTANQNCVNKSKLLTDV
Sequence of Potassium voltage-gated channel subfamily A member 6 (Homo sapiens, UniProt P17658) (P17658 whole entry): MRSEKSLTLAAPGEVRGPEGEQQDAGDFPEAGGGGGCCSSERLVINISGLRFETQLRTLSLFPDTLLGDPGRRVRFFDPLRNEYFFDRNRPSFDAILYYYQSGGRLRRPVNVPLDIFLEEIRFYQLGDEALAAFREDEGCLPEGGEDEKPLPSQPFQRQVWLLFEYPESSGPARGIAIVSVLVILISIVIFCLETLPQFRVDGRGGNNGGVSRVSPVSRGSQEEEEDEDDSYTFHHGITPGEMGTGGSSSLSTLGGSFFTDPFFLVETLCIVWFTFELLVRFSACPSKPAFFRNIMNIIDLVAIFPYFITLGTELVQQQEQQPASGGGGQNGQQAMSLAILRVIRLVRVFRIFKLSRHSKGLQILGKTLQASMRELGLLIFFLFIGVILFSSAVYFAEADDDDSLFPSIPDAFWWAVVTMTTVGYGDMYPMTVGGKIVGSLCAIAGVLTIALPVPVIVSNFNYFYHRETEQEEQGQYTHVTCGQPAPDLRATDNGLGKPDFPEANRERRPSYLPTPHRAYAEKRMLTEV
Sequence of Potassium voltage-gated channel subfamily A member 6 (Rattus norvegicus) (P17659 whole entry): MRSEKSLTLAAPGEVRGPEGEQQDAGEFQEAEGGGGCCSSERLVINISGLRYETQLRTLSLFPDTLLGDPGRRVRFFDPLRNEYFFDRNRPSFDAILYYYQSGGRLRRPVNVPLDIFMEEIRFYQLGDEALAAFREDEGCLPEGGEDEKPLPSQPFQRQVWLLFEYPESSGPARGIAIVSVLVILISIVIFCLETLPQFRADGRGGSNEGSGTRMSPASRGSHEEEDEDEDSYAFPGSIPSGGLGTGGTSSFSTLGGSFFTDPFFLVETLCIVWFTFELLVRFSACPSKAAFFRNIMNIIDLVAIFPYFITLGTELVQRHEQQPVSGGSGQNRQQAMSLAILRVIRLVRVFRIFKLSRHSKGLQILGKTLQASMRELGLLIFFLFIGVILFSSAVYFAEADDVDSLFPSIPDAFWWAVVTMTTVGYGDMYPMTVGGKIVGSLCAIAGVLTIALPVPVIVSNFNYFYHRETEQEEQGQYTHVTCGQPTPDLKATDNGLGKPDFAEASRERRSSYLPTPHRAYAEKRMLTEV
Sequence of Potassium voltage-gated channel subfamily A member 4 (Homo sapiens, UniProt P22459) (P22459 whole entry): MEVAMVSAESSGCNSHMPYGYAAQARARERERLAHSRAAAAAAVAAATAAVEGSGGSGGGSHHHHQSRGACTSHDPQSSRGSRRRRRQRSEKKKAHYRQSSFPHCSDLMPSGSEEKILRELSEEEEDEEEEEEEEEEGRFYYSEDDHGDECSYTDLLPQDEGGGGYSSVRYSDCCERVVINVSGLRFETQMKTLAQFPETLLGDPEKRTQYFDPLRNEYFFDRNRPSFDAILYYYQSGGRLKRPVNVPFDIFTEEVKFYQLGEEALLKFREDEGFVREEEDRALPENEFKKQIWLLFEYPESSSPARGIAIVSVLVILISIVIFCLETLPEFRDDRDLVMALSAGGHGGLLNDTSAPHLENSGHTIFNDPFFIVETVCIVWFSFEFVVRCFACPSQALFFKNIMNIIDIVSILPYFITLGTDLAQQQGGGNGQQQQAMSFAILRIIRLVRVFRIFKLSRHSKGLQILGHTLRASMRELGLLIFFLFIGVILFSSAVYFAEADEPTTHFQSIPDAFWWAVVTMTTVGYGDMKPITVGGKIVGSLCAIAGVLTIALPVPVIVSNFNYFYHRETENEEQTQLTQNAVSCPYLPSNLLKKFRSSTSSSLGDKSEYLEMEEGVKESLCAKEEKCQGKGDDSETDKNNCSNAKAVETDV
Sequence of Potassium voltage-gated channel subfamily A member 1 (Rattus norvegicus) (P10499 whole entry): as the sequence (Q09470 whole entry) above, with V9A, V202I, N213T, M449I, V471A, A476G, T480A, A481T, N482D counted along it
Sequence of Potassium voltage-gated channel subfamily A member 2 (P16389 whole entry): as the sequence (P63142 whole entry) above, with V9A, G198S, D355E counted along it

As to `Nc1nc(CCCNC(=O)C2Cc3ccccc3N2)c[nH]1` (stereo unspecified), in test [1], the IC50 was greater than 30 µM. The inhibition result in [2], in [3], in test [4], in test [5], in test [6] and in test [7] was “inactive” each time. Moreover, in test [8], the inhibition result is “inactive”.
As to `Nc1nc(/C=C/CNC(=O)c2cc3ccccc3[nH]2)c[nH]1`, the IC50 in test [9] is greater than 30 µM; in test [1] it was 21 µM; in test [10] it was 14 µM; in [11] it was greater than 30 µM; in test [12] it was 13 µM; in [13], greater than 30 µM. For the same compound, the inhibition entry in test [2], in [3], in test [4], in test [5], in [7] and in test [8] was “inactive” throughout. The compound further returned an inhibition in [6] of 42%.
As to `Cc1[nH]c(C(=O)NC/C=C/c2c[nH]c(N)n2)cc1Br`, the IC50 is 9.8 µM in test [14]; greater than 30 µM in [9]; 25 µM in [1]; 11 µM in [10]; greater than 30 µM in test [11]; 0.38 µM in test [15]. For the same compound, the results for the IC50 in [12], in test [16] and in test [13] were 12 µM, greater than 10 µM and greater than 30 µM, respectively. The inhibition entry in [2], in [3], in [5], in test [7] and in test [8] was “inactive” throughout. Moreover, the figures for the inhibition in [4] and in [6] were 46% and 63%, respectively.
With `Nc1nc(/C=C/CNC(=O)c2cc3cc(Cl)ccc3[nH]2)c[nH]1`, the IC50 in [9] is greater than 30 µM; in test [1], 9 µM; in test [10], 24 µM; in test [11], greater than 30 µM; in test [12], 17 µM; in test [13], greater than 30 µM. For the same compound, the inhibition entry in [2], in [3], in test [4], in test [5], in test [6] and in test [7] was “inactive” each time. Moreover, the inhibition entry in [8] is “inactive”.
In the case of `Nc1nc(/C=C/CNC(=O)c2cc3cc(F)ccc3[nH]2)c[nH]1`, the IC50 in test [9] is greater than 30 µM; in test [1], 14 µM; in [10] it was 7.9 µM; in test [11] it was greater than 30 µM; in test [12] it was 8.8 µM; in test [13], greater than 30 µM. Further, the inhibition entry in test [2], in test [4], in [5], in [6], in [7] and in test [8] was “inactive” each time. The compound also registered an inhibition in test [3] of 28%.
In the case of `Nc1nc(CCCNC(=O)c2cc(Br)c(Br)[nH]2)c[nH]1`, the IC50 in test [1] was greater than 30 µM. Further, the inhibition entry in [2], in [3], in test [4], in test [5], in test [6] and in test [7] was “inactive” each time. The inhibition entry in [8] is “inactive”.
`COc1ccc2[nH]c(C(=O)NC/C=C/c3c[nH]c(N)n3)cc2c1` displayed an IC50 in [1] greater than 30 µM. Further, the inhibition result in test [2], in test [3], in test [4], in test [5], in test [6] and in test [7] was “inactive” each time. Also, the inhibition result in test [8] was “inactive”.
For `O=c1ccc2c(OCCCCOc3ccccc3)c3ccoc3cc2o1`, the IC50 in [9] turned out to be 0.088 µM; in [10], 0.13 µM; in test [11], 0.25 µM; in [12], 0.17 µM; in [13], 0.45 µM.
On to `Nc1nc(/C=C/CNC(=O)c2cc(Br)c[nH]2)c[nH]1`, for which the IC50 in test [9] was 7.6 µM; in [1], 2.5 µM; in test [10], 3.7 µM; in test [11], greater than 30 µM; in test [12], 5.3 µM; in test [13] it was greater than 30 µM. Moreover, the inhibition result in test [2], in [5] and in test [7] was “inactive” in each case. Moreover, the inhibition in test [3] was 32%; in test [4], 11%; in test [6], 22%; in test [8], 10%.
In test [1], `CC(C)(C)OC(=O)N1CCC(C(=O)NC/C=C/c2c[nH]c(N)n2)CC1` yielded an IC50 greater than 30 µM. The inhibition result in test [2], in test [3], in [4], in test [5], in test [6] and in test [7] was “inactive” throughout. For the same compound, the inhibition result in test [8] was “inactive”.
Take `Nc1nc(CCCNC(=O)c2cc3ccccc3[nH]2)c[nH]1`: the inhibition entry in test [2], in test [3], in [4], in test [5], in test [6] and in [7] was “inactive” throughout. Moreover, the inhibition entry in test [8] is “inactive”.
As for `Nc1ncc(/C=C/CNC(=O)c2ccc[nH]2)[nH]1` [CLATHRODIN], the IC50 in [9], in test [1], in [10], in test [11], in test [12] and in [13] was greater than 30 µM in each case. The inhibition entry in [2], in [3], in test [4], in test [5], in test [6] and in test [7] was “inactive” throughout. For the same compound, in test [8], the inhibition result was “inactive”.
The compound `Nc1nc(/C=C/CNC(=O)c2cccnc2)c[nH]1` gave an IC50 in test [1] greater than 30 µM. In addition, the inhibition result in test [2], in test [3], in test [4], in test [5], in test [6] and in test [7] was “inactive” throughout. For the same compound, the inhibition result in test [8] is “inactive”.
In test [1], `Nc1nc(/C=C/CNC(=O)C2CCNCC2)c[nH]1` registered an IC50 greater than 30 µM. Besides, the inhibition in test [2] worked out at 22%; in [3], 28%. Further, the inhibition result in [4], in test [5], in test [6], in test [7] and in test [8] was “inactive” in each case.

The values above are taken from ChEMBL document CHEMBL4190320, “Clathrodin, hymenidin and oroidin, and their synthetic analogues as inhibitors of the voltage-gated potassium channels” (Eur J Med Chem, 2017).
